FLuc inh counter: Photinus pyralis luciferase inhibition counter-screen | ATPLite firefly luciferase biochemical luminescence, 10 min | inhibition, % at 10 µM | 1.5% of 200,000 active | AID 1006;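 active = inhibition above about 50% when tested at 10 µM, limit read from the data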
Target sequence (P08659 whole entry, looked up): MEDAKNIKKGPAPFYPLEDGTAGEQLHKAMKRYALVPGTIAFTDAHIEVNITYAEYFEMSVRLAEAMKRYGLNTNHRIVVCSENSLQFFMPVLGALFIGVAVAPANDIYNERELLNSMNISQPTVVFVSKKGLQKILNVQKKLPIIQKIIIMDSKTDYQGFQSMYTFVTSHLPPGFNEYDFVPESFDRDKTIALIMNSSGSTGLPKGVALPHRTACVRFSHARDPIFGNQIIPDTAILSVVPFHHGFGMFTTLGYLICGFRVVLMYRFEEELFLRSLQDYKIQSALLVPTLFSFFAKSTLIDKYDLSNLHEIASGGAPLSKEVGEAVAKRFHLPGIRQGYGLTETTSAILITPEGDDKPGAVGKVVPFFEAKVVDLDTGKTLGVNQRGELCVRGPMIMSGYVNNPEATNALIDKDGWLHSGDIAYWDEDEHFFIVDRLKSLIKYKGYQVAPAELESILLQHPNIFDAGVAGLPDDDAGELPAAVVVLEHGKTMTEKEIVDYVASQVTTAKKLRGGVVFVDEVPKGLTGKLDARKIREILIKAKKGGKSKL
STAT3 act: increases IL-6 driven STAT3 reporter signal. AID 871. U3A cells, IL-6 STAT3-luciferase reporter, luminescence; 100% = signal with IL-6 EC80 alone. 0.91% of 190,000 active. activation (% of control), % at 5.6 µM;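 active = activation above the screen-wide mean of compound activation plus 3 SD, cut at about 130% in these data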;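 also: 0% = background luminescence of wells with medium and substrate only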
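Material: STAT3-luciferase reporter U3A cells; Probe or stimulus: IL-6 (33 ng/mL); Incubation: compound pre-incubation 1 h before IL-6, then 6 h stimulation at 37 °C; Technique: luminescence from STAT3-driven luciferase reporter; Evaluation: % activation versus median of IL-6-stimulated wells; Controls: IL-6-only high control.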
STAT1 inh: reduces IFN-gamma driven STAT1 reporter signal; AID 920; 0.35% of 200,000 active; NIH 3T3 STAT1-luciferase reporter, luminescence; inhibition, % at 5.5 µM;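 active = inhibition above a set limit, the mean inhibition across all tested compounds plus 3 SD, cut at about 34% in these data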;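 also: 0% = IFN-gamma with DMSO and 100% = IFN-gamma with 300 µM nifuroxazide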
STAT1 act: activators of IFN-gamma induced STAT1 signaling. NIH 3T3 STAT1-luciferase reporter, luminescence; 100% = IFN-gamma alone, no compound. activation (% of control), % at 5.5 µM. 2.6% of 200,000 active. AID 932;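 active = activation above the screen-wide mean activation plus 3 SD, cut at about 130% in these data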;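 also: raw ratio to IFN-gamma control signal so 100% means no change and 0% no light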
STAT3 blocker: reduces IL-6 driven STAT3 reporter signal; U3A cells, IL-6 STAT3-luciferase reporter, luminescence; host cell line lacks STAT1; inhibition, % at 5.5 µM; 0.89% of 190,000 active; AID 862;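 active = inhibition above the mean inhibition across all screened compounds plus 3 SD, cut at about 44% in these data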;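 also: 0% = DMSO only wells and 100% = 100 µM nifuroxazide control wells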
FLuc stim CS: firefly luciferase counter-screen for stimulation assays; P08659; 200,000 tested, under 10 active; ATPlite luciferase biochemical, luminescence, 10 min; 0 = ATP-free wells, 1 = DMSO control; activation factor at 10 µM;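 active = luciferase activation factor, scaled between plate controls, of at least 2 with compound at 10 µM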
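test system = cell-free luciferase reagent | medium = PBS as buffer for the ATP substrate | dosing = test compounds dosed from 2 mM stocks in 100% DMSO | incubation = 10 min at ambient temperature | detection = luminescence measurement of luciferase light output | benchmarks = low control with PBS replacing ATP, high control enzyme plus ATP without compound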
The depositor's hits bear a star. Compounds with a hit are over-represented: about 4.9% of the library has one in this group of screens.

SMILES	FLuc inh counter	STAT3 act	STAT1 inh	STAT1 act	STAT3 blocker	FLuc stim CS
COc1ccccc1N=c1sc2ccccc2n1C	0	99	-1	101	4	1
O=[N+]([O-])c1ccc(N=NNc2ccccc2)cc1	8	96	-40	135*	7	0.9
COc1ccc(C(=O)NNC(=O)c2ccccn2)cc1	97*	18	92*	18	99*	0
COCCNC(=O)/C(C#N)=C/c1cc(C)n(C2CCCCC2)c1C	72*	86	-38	134*	18	0.3
O=C(CSc1nnnn1-c1ccc(F)cc1)NCc1cccs1	0	103	0	101	-1	1
Oc1sc(C=Nc2ccc(F)cc2)c2ccccc12	3	103	-42	138*	-1	1
CN=c1scc(-c2cccs2)n1/N=C/c1ccccc1O	94*	9	47*	58	107*	0.1
CCc1cc(C(c2ccc(F)cc2)N2CCOCC2)c(NC(=O)c2ccccc2)s1 (stereo not drawn)	-3	102	4	97	2	1
COc1cccc(/C=N/Nc2nc(N3CCCC3)nc(N3CCCC3)n2)c1O	0	112	-1	101	-9	1
Cc1ccc(OCC(=O)Nc2nnc(C3CCCO3)s2)c(Br)c1 (stereo not drawn)	8	110	-6	104	-9	0.9
CC1(C)CC(=O)c2cnc(N3CCN(c4ccccc4)CC3)nc2C1	-2	87	9	92	18	1
CCc1ccc(-c2cc(C(=O)NCc3ccccn3)c3ccccc3n2)cc1	61*	117	-9	108	-17	0.4
CS(=O)(=O)n1nc(-c2ccc(Cl)cc2)nc1N	-3	92	-6	103	12	1
CCCOC(=O)c1ccc(NC(=O)c2cc(Cl)ccc2OC)cc1	-2	72	9	92	35	1
Oc1ccccc1C(=S)N1CCN(c2cccc(Cl)c2)CC1	-8	105	-1	101	1	1.1
Nc1nc(Nc2cccc(F)c2)nc2ccccc12	57*	103	-50	145*	3	0.4
Nc1c(N=Nc2ccccc2F)c(=O)[nH]n1-c1ccccc1	8	104	-39	134*	-4	0.9
CCc1cc(C(=O)Nc2ccccc2)cs1	43	97	-37	135*	10	0.6
O=C(Nc1sc2c(c1C(=O)O)CCCCC2)c1ccco1	74*	98	-24	122	6	0.3
O=C(NCCc1ccccc1)C(=O)c1c(-c2ccccc2)[nH]c2ccccc12	-4	102	1	99	-3	1
Clc1ccc(C2C3=C(Nc4ncnn42)c2ccccc2CC3)cc1 (stereo not drawn)	-4	78	-6	106	32	1
O=C(Nc1ccc2c(c1)OCCO2)c1cccnc1	17	92	-30	129*	14	0.8
O=C(NNC1=NCCC1)C1CC1	-5	96	-3	101	7	1
COc1cccc(C(=O)Nc2cccc(SC)c2)c1	33	111	-32	129*	-4	0.7
Cn1c(=O)[nH]c(=O)c2c1nc(Br)n2CC(O)COc1ccc(Cl)cc1 (stereo not drawn)	-4	94	22	77	14	1
SMILES	FLuc inh counter	STAT3 act	STAT1 inh	STAT1 act	STAT3 blocker	FLuc stim CS
COc1ccc(/C=N/n2c(N)nc3ccccc32)cc1OC	60*	84	-17	115	21	0.4
c1ccc(COc2ccc(CNCc3cccnc3)cc2)cc1	1	98	-22	119	8	1
COc1ccc(-c2nnc(NC(=O)C(C)C)s2)c(OC)c1	20	87	-37	133*	24	0.8
O=C1NN(c2ccccc2)C(=O)/C1=C/c1coc2ccccc2c1=O	-4	120	-52	146*	-20	1
O=C(/C=C/c1ccc2c(c1)OCO2)c1ccco1	58*	99	-10	109	6	0.4
COC(=O)c1c(-c2ccccc2)csc1N1C(=O)Nc2ccccc2N1O	71*	104	-14	114	-2	0.3
CSc1ccccc1OC1CCN(Cc2ccccc2)CC1	-1	100	4	96	-2	1
O=C(N/N=C\c1cccc(OC(=O)c2ccco2)c1)c1ccc2c(c1)OCO2	70*	64	-21	118	43	0.3
CN(C)/C=N/c1ncc(-c2ncc(C(F)(F)F)cc2Cl)cn1	-2	84	4	95	26	1
Clc1ccccc1OCc1nnc(-c2ccccc2Br)o1	3	106	-41	137*	-5	1
CCN1C(=O)c2ccc(C(=O)Nc3ncc(C)s3)cc2C1=O	86*	68	-17	114	41	0.1
CN=c1scc(C)n1/N=C/c1ccc(O)c(O)c1O	97*	81	9	90	23	0
O=C(O)CSc1nnnn1-c1ccc2c(c1)OCCO2	-4	96	-5	105	2	1
Cc1ccc(C=C2C(=O)c3ccccc3C2=O)o1	84*	96	-7	106	3	0.2
Cc1cc(C)c(C)c(S(=O)(=O)Nc2ccccc2C(=O)NCCCN2CCOCC2)c1C	-5	106	7	93	-6	1
CCOc1ccccc1CN1CCN(Cc2nc3c(s2)CCCC3)CC1CCO (stereo not drawn)	-4	105	-3	101	-3	1
CCOc1ccc(NC(=S)Nc2cc(C)[nH]n2)cc1	4	106	-34	132*	-1	1
Fc1cccc(/C=N/N=C/c2cccc(F)c2)c1	5	90	-52	147*	18	1
Cc1cccc(OCCCC(=O)Nc2ccc(Br)cc2)c1	-7	105	-2	107	4	1.1
O=C1CCCc2nc(N3CCc4ccccc43)ncc21	65*	93	-55	150*	13	0.4
Cc1cc(C(=O)O)ccc1N/C=C1\CCCC(C)C1=O (stereo not drawn)	8	77	-54	150*	31	0.9
CCOc1ccc(NC(=O)Cc2ccccc2)cc1	25	109	-38	135*	-6	0.8
CC(=O)c1ccc2noc(-c3ccccc3)c2c1	-4	88	-3	102	17	1
COc1cccc(NC(=O)c2ccc(NC(=O)C(C)(C)C)cc2)c1	41	109	-41	136*	-6	0.6
CC1N(C)c2cc(NC(=O)c3ccco3)c(P(=O)(Nc3ccc([N+](=O)[O-])cc3)N3CCOCC3)cc2C1(C)C (stereo not drawn)	-4	110	2	98	-11	1
CC1CCN(C(=O)CCc2ccc(Oc3cc([N+](=O)[O-])cc([N+](=O)[O-])c3)cc2)CC1	-5	108	6	95	-8	1
Cc1cc2c(C)nc(-c3ccccc3)nc2o1	12	118	-33	130*	-20	0.9
